Experimental data as given in ChEMBL document CHEMBL1123819, “Synthesis and antifungal activity of a series of novel 1,2-disubstituted propenones” (1987).
Converted amounts (≈) assume the structure as drawn.

What was measured:
Format in all cases: functional
[1] = test system: Aspergillus fumigatus; assay: Antifungal activity against Aspergillus fumigatus was determined in vitro
Outline: (§1)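 Broth microdilution in Sabouraud's glucose broth; MIC read as the fungistatic end point. Final inocula were 1 × 10^5 cells/mL for the yeast and 1 × 10^5 conidia/mL for the mould and the dermatophyte.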

[2] = test system: Candida albicans; assay: (§2) Antifungal activity against Candida albicans was determined in vitro; outline: as §1
[3] = test system: Trichophyton benhamiae; assay: Antifungal activity against Trichophyton asteroides was determined in vitro; outline: as §1
[4] = test system: Candida albicans; assay: as §2; remark: listed apart in the source
Outline: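 MIC by broth microdilution in microtiter plates. Final inoculum 1 × 10^5 yeast cells per mL of Sabouraud's glucose broth. Fungistatic activity was assessed.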

| MIC [1] [µg/mL] | MIC [2] [µg/mL] | MIC [3] [µg/mL] | SMILES | MIC [4] [µg/mL] |
| --- | --- | --- | --- | --- |
| > 100 | > 100 | 12.5 (≈ 35.3 µM) | O=C(/C(=C/c1ccc(F)cc1)n1ccccc1=O)c1ccc(Cl)cc1 |  |
| 6.3 (≈ 20.3 µM) | 0.8 (≈ 2.57 µM) | 1.6 (≈ 5.15 µM) | C=C(C(=O)c1ccc(Cl)cc1)n1ncc2ccccc2c1=O |  |
| 25 (≈ 85 µM) | 0.8 (≈ 2.72 µM) | 0.8 (≈ 2.72 µM) | C=C(C(=O)c1ccc(Cl)cc1Cl)n1ccccc1=O |  |
| 6.3 (≈ 33.3 µM) | 0.8 (≈ 4.23 µM) | 3.1 (≈ 16.4 µM) | C=C(C(=O)c1ccco1)n1cncn1 |  |
| > 100 | 3.1 (≈ 12.1 µM) | 1.6 (≈ 6.27 µM) | C=C(C(=O)c1ccccc1OC)n1ccccc1=O |  |
| 12.5 (≈ 55.9 µM) | 12.5 (≈ 55.9 µM) | 6.3 (≈ 28.2 µM) | C=C(CN(C)C)C(=O)c1ccc(Cl)cc1 |  |
| 1.6 (≈ 5.17 µM) | 3.1 (≈ 10 µM) | 0.2 (≈ 0.646 µM) | C=C(C(=O)c1ccc(Cl)cc1)n1c(=O)ccc2ccccc21 |  |
| 12.5 (≈ 43.4 µM) | 6.3 (≈ 21.8 µM) | 0.8 (≈ 2.77 µM) | C=C(Cn1cccn1)C(=O)c1ccc(-c2ccccc2)cc1 |  |
| 3.1 (≈ 11.3 µM) | 0.8 (≈ 2.92 µM) | 0.8 (≈ 2.92 µM) | C=C(C(=O)c1ccc(Cl)cc1)n1cc(C)ccc1=O |  |
| 100 (≈ 383 µM) | 3.1 (≈ 11.9 µM) | 3.1 (≈ 11.9 µM) | COCC(C(=O)c1ccc(OC)cc1)n1cncn1 (stereo unspecified) |  |
| 6.3 (≈ 21.7 µM) | 6.3 (≈ 21.7 µM) | 3.1 (≈ 10.7 µM) | C=C(C(=O)c1ccc(Cl)cc1)N1C(=O)C=NC(=O)C1C (stereo unspecified) |  |
| 12.5 (≈ 42.4 µM) | 3.1 (≈ 10.5 µM) | 0.4 (≈ 1.36 µM) | C=C(C(=O)c1ccc(F)cc1)c1ccc(Cl)cc1Cl |  |
| 100 (≈ 371 µM) | 25 (≈ 92.8 µM) | 6.3 (≈ 23.4 µM) | C=C(Cn1ccccc1=O)C(=O)c1ccc(OC)cc1 |  |
| 6.3 (≈ 27 µM) | 0.2 (≈ 0.856 µM) | 1.6 (≈ 6.85 µM) | C=C(C(=O)c1ccc(Cl)cc1)n1cncn1 |  |
| 25 (≈ 111 µM) | 1.6 (≈ 7.14 µM) | 6.3 (≈ 28.1 µM) | C=C(C(=O)c1ccc(C#N)cc1)n1cncn1 |  |
| 50 (≈ 177 µM) | 3.1 (≈ 10.9 µM) | 3.1 (≈ 10.9 µM) | C=C(C(=O)c1ccc(C(=O)OC)cc1)n1ccccc1=O |  |
| 25 (≈ 182 µM) | 12.5 (≈ 91.1 µM) | 3.1 (≈ 22.6 µM) | C=C(C(C)=O)n1cncn1 |  |
| 12.5 (≈ 54.5 µM) | 0.8 (≈ 3.49 µM) | 0.8 (≈ 3.49 µM) | C=C(C(=O)c1ccc(OC)cc1)n1cncn1 |  |
| 3.1 (≈ 12.5 µM) | 3.1 (≈ 12.5 µM) | 0.1 (≈ 0.402 µM) | C=C(C(=O)c1cccs1)c1ccc(Cl)cc1 |  |
| 6.3 (≈ 30.7 µM) | 0.4 (≈ 1.95 µM) | 1.6 (≈ 7.8 µM) | C=C(C(=O)c1cccs1)n1cncn1 |  |
| > 100 | > 100 | > 100 | CC(C(=O)c1ccc(Cl)cc1)n1ccccc1=O (stereo unspecified) |  |

| MIC [1] [µg/mL] | MIC [2] [µg/mL] | MIC [3] [µg/mL] | SMILES | MIC [4] [µg/mL] |
| --- | --- | --- | --- | --- |
| 25 (≈ 93.6 µM) | 0.8 (≈ 2.99 µM) | 1.6 (≈ 5.99 µM) | C=C(C(=O)c1ccc(Cl)cc1Cl)n1cccn1 |  |
| 1.6 (≈ 5.12 µM) | 1.6 (≈ 5.12 µM) | 0.4 (≈ 1.28 µM) | C=C(C(=O)c1ccc(Cl)cc1)n1c(=O)n(C)c2ccccc21 |  |
| 3.1 (≈ 11.3 µM) | 0.4 (≈ 1.45 µM) | 0.2 (≈ 0.726 µM) | C=C(C(=O)c1ccc(-c2ccccc2)cc1)n1cncn1 |  |
| > 100 | 12.5 (≈ 51.4 µM) | 6.3 (≈ 25.9 µM) | C=C(Cn1cncn1)C(=O)c1ccc(OC)cc1 |  |
| 6.3 (≈ 35.2 µM) | 0.4 (≈ 2.23 µM) | 6.3 (≈ 35.2 µM) | C=C(C(=O)C(C)(C)C)n1cncn1 |  |
| 6.3 (≈ 19.2 µM) | 0.8 (≈ 2.43 µM) | 0.8 (≈ 2.43 µM) | O=C(c1ccc(Cl)cc1)C(CO)n1cnc2ccccc2c1=O (stereo unspecified) |  |
| 100 (≈ 309 µM) | 25 (≈ 77.2 µM) | 3.1 (≈ 9.57 µM) | C=C(Cn1c(=O)ccc2ccccc21)C(=O)c1ccc(Cl)cc1 |  |
| 25 (≈ 91.3 µM) | 1.6 (≈ 5.85 µM) | 0.8 (≈ 2.92 µM) | C=C(Cn1ccccc1=O)C(=O)c1ccc(Cl)cc1 |  |
| > 100 | > 100 | > 100 | C=C(C(=O)N1CCOCC1)c1ccc(Cl)cc1Cl |  |
| 6.3 (≈ 20.6 µM) | 1.6 (≈ 5.22 µM) | 0.4 (≈ 1.31 µM) | C=C(C(=O)c1ccc(OC)cc1)n1cnc2ccccc2c1=O |  |
| 1.6 (≈ 7.47 µM) | 1.6 (≈ 7.47 µM) | 0.2 (≈ 0.933 µM) | C=C(C(=O)c1cccs1)c1ccccc1 |  |
| > 100 | > 100 | 25 (≈ 86.9 µM) | CC/C=C(\C(=O)c1ccc(Cl)cc1)n1ccccc1=O |  |
| 3.1 (≈ 11.9 µM) | 0.4 (≈ 1.53 µM) | 1.6 (≈ 6.14 µM) | C=C(C(=O)c1ccc(Cl)cc1)n1cnccc1=O |  |
| 3.1 (≈ 9.76 µM) | 0.8 (≈ 2.52 µM) | 0.8 (≈ 2.52 µM) | C=C(C(=O)c1ccc(Cl)cc1)n1cc(C(=O)OC)ccc1=O |  |
| > 100 | 6.3 (≈ 18.2 µM) | 0.4 (≈ 1.16 µM) | C=C(C(=O)c1ccc(Cl)cc1Cl)c1ccc(Cl)cc1Cl |  |
| 100 (≈ 438 µM) | > 100 | 6.3 (≈ 27.6 µM) | C=C(Cc1ccccc1)C(=O)c1cccs1 |  |
| 12.5 (≈ 43.2 µM) | 1.6 (≈ 5.53 µM) | 0.4 (≈ 1.38 µM) | C=C(Cn1cncn1)C(=O)c1ccc(-c2ccccc2)cc1 |  |
| 2.5 (≈ 9.63 µM) | 1.6 (≈ 6.16 µM) | 0.8 (≈ 3.08 µM) | C=C(C(=O)c1ccc(Cl)cc1)n1ccccc1=O |  |
| 12.5 (≈ 50.5 µM) | 0.4 (≈ 1.61 µM) | 1.6 (≈ 6.46 µM) | C=C(Cn1cncn1)C(=O)c1ccc(Cl)cc1 |  |
| 50 (≈ 222 µM) | 6.3 (≈ 28 µM) | 1.6 (≈ 7.1 µM) | C=C(C(=O)c1ccccc1)n1ccccc1=O |  |
| 50 (≈ 159 µM) | 6.3 (≈ 20 µM) | 0.8 (≈ 2.54 µM) | C=C(Cn1ccccc1=O)C(=O)c1ccc(-c2ccccc2)cc1 |  |

| MIC [1] [µg/mL] | MIC [2] [µg/mL] | MIC [3] [µg/mL] | SMILES | MIC [4] [µg/mL] |
| --- | --- | --- | --- | --- |
| 12.5 (≈ 41.5 µM) | 0.8 (≈ 2.65 µM) | 0.4 (≈ 1.33 µM) | C=C(C(=O)c1ccc(-c2ccccc2)cc1)n1ccccc1=O |  |
| 3.1 (≈ 10.5 µM) | 0.8 (≈ 2.72 µM) | 0.8 (≈ 2.72 µM) | C=C(C(=O)c1ccc(Cl)cc1)n1cc(Cl)ccc1=O |  |
| > 100 | 50 (≈ 244 µM) | 6.3 (≈ 30.7 µM) | C=C(C(=O)C(C)(C)C)n1ccccc1=O |  |
| 50 (≈ 204 µM) | 50 (≈ 204 µM) | 6.3 (≈ 25.7 µM) | C=C(Cn1ccccc1=O)C(=O)c1ccsc1 |  |
| 0.4 (≈ 1.29 µM) | 0.1 (≈ 0.322 µM) | 0.1 (≈ 0.322 µM) | C=C(C(=O)c1ccc(Cl)cc1)n1cnc2ccccc2c1=O |  |
| > 100 | > 100 | 25 (≈ 70.9 µM) | C=C(C(=O)c1ccc(-c2ccccc2)cc1)n1cnc2ccccc2c1=O |  |
| 6.3 (≈ 29.5 µM) | 0.2 (≈ 0.938 µM) | 0.8 (≈ 3.75 µM) | C=C(C(=O)c1ccc(C)cc1)n1cncn1 |  |
| 25 (≈ 184 µM) | 25 (≈ 184 µM) | 1.6 (≈ 11.8 µM) | C=C(C)C(=O)c1ccco1 |  |
| 6.3 (≈ 19.4 µM) | 3.1 (≈ 9.55 µM) | 3.1 (≈ 9.55 µM) | C=C(Cn1cnc2ccccc2c1=O)C(=O)c1ccc(Cl)cc1 |  |
| > 100 | > 100 | > 100 | C=C(C(=O)Nc1ccc(Cl)cc1)c1ccc(Cl)cc1Cl |  |
| 100 (≈ 404 µM) | 3.1 (≈ 12.5 µM) | 3.1 (≈ 12.5 µM) | COc1ccc(C(=O)C(CO)n2cncn2)cc1 (stereo unspecified) |  |
| 6.3 (≈ 29 µM) | 0.4 (≈ 1.84 µM) | 0.8 (≈ 3.68 µM) | C=C(C(=O)c1ccc(F)cc1)n1cncn1 |  |
| > 100 | 12.5 (≈ 45.2 µM) | 12.5 (≈ 45.2 µM) | C=C(C(=O)c1ccc(Cl)cc1)N1CC(=O)N=CC1=O |  |
| 25 (≈ 96.3 µM) | 6.3 (≈ 24.3 µM) | 3.1 (≈ 11.9 µM) | C=C(C(=O)c1ccccc1)n1cc(Cl)ccc1=O |  |
| 12.5 (≈ 41.8 µM) | 6.3 (≈ 21.1 µM) | 3.1 (≈ 10.4 µM) | C=C(C(=O)c1ccc(Cl)cc1)n1c(O)nc2ccccc21 |  |
| 100 (≈ 456 µM) | 12.5 (≈ 57 µM) | 6.3 (≈ 28.7 µM) | C=C(Cn1cncn1)C(=O)c1ccsc1 |  |
| 1.6 (≈ 4.64 µM) | 1.6 (≈ 4.64 µM) | 0.1 (≈ 0.29 µM) | Clc1ccccc1C(c1ccccc1)(c1ccccc1)n1ccnc1 [CLOTRIMAZOLE] |  |
| 3.1 (≈ 8.12 µM) | 3.1 (≈ 8.12 µM) | 0.1 (≈ 0.262 µM) | Clc1ccc(COC(Cn2ccnc2)c2ccc(Cl)cc2Cl)cc1 (stereo unspecified) [ECONAZOLE] |  |
| 6.3 (≈ 15.1 µM) | 3.1 (≈ 7.45 µM) | 0.1 (≈ 0.24 µM) | Clc1ccc(COC(Cn2ccnc2)c2ccc(Cl)cc2Cl)c(Cl)c1 (stereo unspecified) [MICONAZOLE] |  |

| SMILES | MIC [1] [µg/mL] | MIC [2] [µg/mL] | MIC [3] [µg/mL] | MIC [4] [µg/mL] |
| --- | --- | --- | --- | --- |
| C=C(c1ccccc1OCc1cccc(Cl)c1)n1ccnc1 [CROCONAZOLE] | 3.1 (≈ 9.97 µM) |  | 0.1 (≈ 0.322 µM) | 3.1 (≈ 9.97 µM) |
